Active and inactive are the calls of the source. The rule behind the calls is not given here.
Experiments:
L1210 [1] = experiment: Antitumor activity in L1210 cells xenografted B6D2F1 mouse at 10 mg/kg, ip relative to control; type: functional; conditions: route intraperitoneal
Method in brief: (§1)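 Mice grafted with L1210 leukaemia cells on day 0, then dosed i.p. four times weekly on days 1-4 and 8-11. Five mice per group. Outcome is %T/C, the median survival of treated over control. Kruskal-Wallis test followed by Dunn comparisons against control.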

PC-3 [2] = experiment: Cell cycle arrest in PC3 cells assessed as accumulation at G2 phase at 10 uM after 72 hrs; type: functional, cell-based; conditions: Homo sapiens
Method in brief: (§2)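 PC-3 or DU-145 cells treated for 72 h with 0, 1 or 10 µM. Cell-cycle distribution (G0/G1, S, G2/M) determined by propidium iodide staining.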

Mus musculus [3] = experiment: Hematotoxicity in B6D2F1 mouse assessed as WBC count at 40 mg/kg, iv; type: organism-based; set-up: dose 40 mg/kg, route intravenous; conditions: in vivo
DU-145 [4] = experiment: Induction of autophagy in human DU145 cells by acridine orange staining at 10 uM after 72 hrs; type: functional
DU-145 [5] = experiment: Induction of apoptosis in human DU145 cells assessed as PARP cleavage activation; type: functional, cell-based
Method in brief: (§3)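 PC-3 and DU-145 cells treated over 72 h at 1 and 10 µM, compared with untreated cells. p53, PARP cleavage and procaspase-3/-9 activation assessed by immunoblotting.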

DU-145 [6] = experiment: Induction of senescence in human DU145 cells; type: functional, cell-based
Method in brief: (§4)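 SA-β-galactosidase staining of PC-3 and DU-145 prostate cancer cells after 72 h at 10 µM; adriamycin 20 nM as positive control; expressed as percentage of positively stained cells.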

Mus musculus [7] = experiment: Hematotoxicity in B6D2F1 mouse assessed as platelet count at 20 mg/kg, iv; type: organism-based; set-up: dose 20 mg/kg, route intravenous; conditions: in vivo
[8] = target: T1, DNA topoisomerase 1 (Homo sapiens) (UniProt P11387); experiment: Inhibition of human topoisomerase 1 by DNA unwinding test
T1 sequence (whole entry): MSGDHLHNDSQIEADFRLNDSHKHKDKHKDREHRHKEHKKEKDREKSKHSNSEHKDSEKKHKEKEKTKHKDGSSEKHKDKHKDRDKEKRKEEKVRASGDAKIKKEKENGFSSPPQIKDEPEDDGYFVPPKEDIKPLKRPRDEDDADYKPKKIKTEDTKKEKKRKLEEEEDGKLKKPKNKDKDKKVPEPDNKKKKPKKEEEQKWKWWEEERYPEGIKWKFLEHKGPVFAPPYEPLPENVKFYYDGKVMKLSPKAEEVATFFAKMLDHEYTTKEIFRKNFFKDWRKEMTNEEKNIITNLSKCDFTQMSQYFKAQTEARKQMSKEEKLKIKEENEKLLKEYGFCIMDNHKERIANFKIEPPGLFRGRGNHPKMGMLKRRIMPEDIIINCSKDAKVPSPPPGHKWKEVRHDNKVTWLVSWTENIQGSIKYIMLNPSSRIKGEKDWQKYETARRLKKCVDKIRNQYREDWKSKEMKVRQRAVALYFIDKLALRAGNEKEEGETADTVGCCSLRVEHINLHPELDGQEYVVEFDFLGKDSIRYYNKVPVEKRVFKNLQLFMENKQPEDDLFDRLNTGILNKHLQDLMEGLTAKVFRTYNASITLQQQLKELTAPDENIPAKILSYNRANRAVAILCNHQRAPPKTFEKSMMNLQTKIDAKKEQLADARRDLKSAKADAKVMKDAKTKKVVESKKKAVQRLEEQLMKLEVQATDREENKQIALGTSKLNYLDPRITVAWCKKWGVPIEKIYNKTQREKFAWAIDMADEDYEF
Method in brief: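 DNA unwinding assay: relaxed pBR322 plasmid converted to supercoiled form in presence of topoisomerase I; compounds at final 4–32 µM (one up to 15–55 µM); ethidium bromide-stained agarose gels; UC50 taken as concentration shifting relaxed band to midpoint between supercoiled and relaxed states.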

[9] = Antiproliferative activity against U373MG cells after 72 hrs by MTT assay; type: functional, cell-based, Homo sapiens, U-373MG ATCC; conditions: Homo sapiens, U373 MG, 72 h
Method in brief: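 Cells cultured with each compound for three days; growth then read by the MTT colorimetric assay and reported as IC50 (µM).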

Mus musculus [10] = experiment: Hematotoxicity in B6D2F1 mouse assessed as RBC count at 20 mg/kg, iv; type: organism-based; set-up: dose 20 mg/kg, route intravenous; conditions: in vivo
PC-3 [11] = experiment: Induction of senescence in human PC3 cells; type: functional, cell-based; method in brief: as §4
Homo sapiens = species: Homo sapiens; experiment: Inhibition of human topoisomerase 2 at 50 uM by plasmid linearization assay
DU-145 [12] = experiment: Cell cycle arrest in DU145 cells assessed as accumulation at G2 phase at 10 uM after 72 hrs; type: functional, cell-based; conditions: Homo sapiens; method in brief: as §2
Mus musculus [13] = experiment: Hematotoxicity in B6D2F1 mouse assessed as WBC count at 10 mg/kg, iv; type: organism-based; set-up: dose 10 mg/kg, route intravenous; conditions: in vivo
Mus musculus [14] = experiment: Hematotoxicity in B6D2F1 mouse assessed as WBC count at 80 mg/kg, po; type: organism-based; set-up: dose 80 mg/kg, route oral; conditions: in vivo
Mus musculus [15] = experiment: Hematotoxicity in B6D2F1 mouse assessed as RBC count at 80 mg/kg, po; type: organism-based; set-up: dose 80 mg/kg, route oral; conditions: in vivo
PC-3 [16] = experiment: Induction of apoptosis in human PC3 cells assessed as procaspase-8 activation; type: functional, cell-based
[17] = Antitumor activity against mouse MXT-HI cells xenografted in B6D2F1 mouse at 160 mg/kg, ip relative to control; type: functional; conditions: route intraperitoneal
Method in brief: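 MXT-HI mammary adenocarcinoma grafted s.c. onto female B6D2F1 mice. Dosing i.p., five injections weekly for three weeks from day 14 post-graft. Nine mice per group. Tumour surface area measured, and survival expressed as %T/C, the ratio of treated to control median survival time.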

Mus musculus [18] = experiment: Hematotoxicity in B6D2F1 mouse assessed as RBC count at 120 mg/kg, po; type: organism-based; set-up: dose 120 mg/kg, route oral; conditions: in vivo
DU-145 [19] = experiment: Induction of apoptosis in human DU145 cells assessed as p53 activation; type: functional, cell-based; method in brief: as §3
Mus musculus [20] = experiment: Hematotoxicity in B6D2F1 mouse assessed as RBC count at 10 mg/kg, iv; type: organism-based; set-up: dose 10 mg/kg; conditions: in vivo
Mus musculus [21] = experiment: Hematotoxicity in B6D2F1 mouse assessed as WBC count at 20 mg/kg, iv; type: organism-based; set-up: dose 20 mg/kg, route intravenous; conditions: in vivo
Mus musculus [22] = experiment: Hematotoxicity in B6D2F1 mouse assessed as platelet count at 40 mg/kg, iv; type: organism-based; set-up: dose 40 mg/kg, route intravenous; conditions: in vivo
MDA-MB-231 = experiment: Antitumor activity against human MDA-MB-231 cells xenografted in immunocompromised mouse at 10 mg/kg, iv
L1210 [23] = experiment: Antitumor activity in L1210 cells xenografted B6D2F1 mouse at 160 mg/kg, ip relative to control; type: functional; conditions: route intraperitoneal; method in brief: as §1
L1210 [24] = experiment: Antitumor activity in L1210 cells xenografted B6D2F1 mouse at 20 mg/kg, ip relative to control; type: functional; conditions: route intraperitoneal; method in brief: as §1
L1210 [25] = experiment: Antitumor activity in L1210 cells xenografted B6D2F1 mouse at 120 mg/kg, ip relative to control; type: functional; conditions: route intraperitoneal; method in brief: as §1
PC-3 [26] = experiment: Induction of apoptosis in human PC3 cells assessed as procaspase-9 activation; type: functional, cell-based; method in brief: as §3
PC-3 [27] = experiment: Induction of apoptosis in human PC3 cells assessed as PARP cleavage activation; type: functional, cell-based; method in brief: as §3
Mus musculus [28] = experiment: Hematotoxicity in B6D2F1 mouse assessed as WBC count at 120 mg/kg, po; type: organism-based; set-up: dose 120 mg/kg, route oral; conditions: in vivo

CN(C)CCN1C(=O)c2cccc3cc(NC(=O)NC(=O)C(Cl)(Cl)Cl)cc(c23)C1=O
Activity (L1210 [1]): 197%
Activity (PC-3 [2]): Active
Activity (Mus musculus [3]): 2.97 10^3 /uL
Activity (DU-145 [4]): 10%
Activity (DU-145 [5]): inactive
Activity (DU-145 [6]): Active
Activity (Mus musculus [7]): 397 10^3 /uL
UC50 [8]: 40 µM
IC50 [9]: 900 nM
Activity (Mus musculus [10]): 9.09 10^6 /uL
Activity (PC-3 [11]): inactive
Activity (Homo sapiens): inactive
Activity (DU-145 [12]): inactive
Activity (Mus musculus [13]): 3.92 10^3 /uL
Activity (Mus musculus [14]): 3.21 10^3 /uL
Activity (Mus musculus [15]): 9.95 10^6 /uL
Activity (PC-3 [16]): inactive
Activity [17]: 183%
Activity (Mus musculus [18]): 10.13 10^6 /uL
Activity (DU-145 [19]): inactive
Activity (Mus musculus [20]): 9.41 10^6 /uL
Activity (Mus musculus [21]): 2.92 10^3 /uL
Activity (Mus musculus [22]): 430 10^3 /uL
Activity (MDA-MB-231): Active
Activity (L1210 [23]): 300%
Activity (L1210 [24]): 205%
Activity (L1210 [25]): 281%
Activity (PC-3 [26]): inactive
Activity (PC-3 [27]): inactive
Activity (Mus musculus [28]): 2.85 10^3 /uL

From ChEMBL document CHEMBL1148725, “2,2,2-Trichloro-N-({2-[2-(dimethylamino)ethyl]-1,3-dioxo-2,3-dihydro-1H-benzo[de]isoquinolin- 5-yl}carbamoyl)acetamide (UNBS3157), a novel nonhematotoxic naphthalimide derivative with potent antitumor activity” (J Med Chem, 2007)
